Where “and” joins values, the source holds several entries; their conditions need not be identical. Equal values may be shown once. Calls of active or inactive are those of the source. The rule behind the calls is not given here.
What was measured:
[1] = tested on: Mus musculus; assay: Antihyperglycemic activity measured as percent decrease in mice plasma glucose at 87 mg/Kg/day; type: functional
Summary of the method: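 Male db/db (C57BL/KsJ) mice, 4–6 per group, dosed at the stated mg/kg per day. Plasma glucose is expressed as percent decrease versus the vehicle-treated group. Values are mean ± SE.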

[2] = tested on: Rattus norvegicus; assay: In vivo galactitol inhibitory activity measured by its ability to inhibit galactitol accumulation in lens at 46 mg/Kg/day; type: functional; conditions: Lens of camera-type eye
Summary of the method: (§1)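 Rats (n = 6) fed 20% galactose for 4 days, with compound given in the diet at the stated mg/kg per day. Galactitol accumulation in lens, sciatic nerve or diaphragm is scored as percent inhibition versus the non-treated group, as means of 3–8 drug-treated tissue samples. Dunnett's multiple comparison test applies; NS means p > 0.05.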

[3] = tested on: Rattus norvegicus; assay: In vivo galactitol inhibitory activity measured by its ability to inhibit galactitol accumulation in sciatic nerve at 46 mg/Kg/day; NS=Not significant (% Inhibition); type: functional, organism-based
Summary of the method: (§2)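 Rats (n = 6) fed 20% galactose for 4 days, with compound given in the diet at the stated daily dose. Galactitol accumulation was measured in lens, sciatic nerve and diaphragm, and % inhibition was taken versus the nontreated group. Means are from three to eight drug-treated tissue samples. Dunnett's multiple comparison test was applied, with p > 0.05 reported as not significant.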

[4] = tested on: Rattus norvegicus; assay: In vivo galactitol inhibitory activity measured by its ability to inhibit galactitol accumulation in diaphragm at 46 mg/Kg/day; NS=Not significant (% Inhibition); type: functional, organism-based; summary of the method: as §1
[5] = target: Aldo-keto reductase family 1 member B1 (Bos taurus) (UniProt P16116); assay: In vitro aldose reductase inhibitory activity measured by NADPH-dependent inhibition of glyceraldehyde reduction in a partially purified bovine lens preparation at 10E-7 M
Summary of the method: (§3)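 Aldose reductase partially purified from bovine lens. Inhibition of NADPH-dependent glyceraldehyde reduction is measured at the single stated concentration and reported as percent inhibition, the mean of two determinations.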

[6] = tested on: Rattus norvegicus; assay: In vivo galactitol inhibitory activity measured by its ability to inhibit galactitol accumulation in sciatic nerve at 66 mg/Kg/day; type: functional; summary of the method: as §2
[7] = tested on: Mus musculus; assay: Antihyperglycemic activity measured as percent decrease in mice plasma glucose at 100 mg/Kg/day; type: functional
Summary of the method: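 Male db/db (C57BL/KsJ) mice, 4–6 per group, dosed at 100 mg/kg per day. Plasma glucose of the drug-treated group is expressed as percent decrease relative to a vehicle-treated control group. Values are mean ± SE, with p < 0.05 marked.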

[8] = target: Aldo-keto reductase family 1 member B1 (Bos taurus) (UniProt P16116); assay: In vitro aldose reductase inhibitory activity measured by NADPH-dependent inhibition of glyceraldehyde reduction in a partially purified bovine lens preparation at 10E-6 M; summary of the method: as §3
[9] = tested on: Rattus norvegicus; assay: In vivo galactitol inhibitory activity measured by its ability to inhibit galactitol accumulation in lens at 66 mg/Kg/day; type: functional; conditions: Lens of camera-type eye; summary of the method: as §2
[10] = tested on: Rattus norvegicus; assay: In vivo galactitol inhibitory activity measured by its ability to inhibit galactitol accumulation in diaphragm at 66 mg/kg/day; type: functional; summary of the method: as §1
[11] = tested on: Rattus norvegicus; assay: In vivo galactitol inhibitory activity measured by its ability to inhibit galactitol accumulation in lens at 6 mg/Kg/day; type: functional, Lens of camera-type eye; summary of the method: as §1
[12] = tested on: Rattus norvegicus; assay: In vivo galactitol inhibitory activity measured by its ability to inhibit galactitol accumulation in diaphragm at 10 mg/Kg/day; type: functional; summary of the method: as §1
[13] = tested on: Rattus norvegicus; assay: In vivo galactitol inhibitory activity measured by its ability to inhibit galactitol accumulation in sciatic nerve at 6 mg/Kg/day; NS=Not significant (% Inhibition); type: functional, organism-based; summary of the method: as §2
[14] = tested on: Rattus norvegicus; assay: In vivo galactitol inhibitory activity measured by its ability to inhibit galactitol accumulation in diaphragm at 3 mg/Kg/day; type: functional; summary of the method: as §1
[15] = tested on: Rattus norvegicus; assay: In vivo galactitol inhibitory activity measured by its ability to inhibit galactitol accumulation in sciatic nerve at 3 mg/Kg/day; type: functional; summary of the method: as §2
[16] = tested on: Rattus norvegicus; assay: In vivo galactitol inhibitory activity measured by its ability to inhibit galactitol accumulation in diaphragm at 6 mg/Kg/day; type: functional; summary of the method: as §1
[17] = tested on: Rattus norvegicus; assay: In vivo galactitol inhibitory activity measured by its ability to inhibit galactitol accumulation in lens at 3 mg/Kg/day; NS=Not significant (% Inhibition); type: functional, organism-based; conditions: Lens of camera-type eye; summary of the method: as §1
[18] = tested on: Rattus norvegicus; assay: In vivo galactitol inhibitory activity measured by its ability to inhibit galactitol accumulation in lens at 10 mg/Kg/day; type: functional; conditions: Lens of camera-type eye; summary of the method: as §1
[19] = tested on: Rattus norvegicus; assay: In vivo galactitol inhibitory activity measured by its ability to inhibit galactitol accumulation in sciatic nerve at 10 mg/Kg/day; NS=Not significant (% Inhibition); type: functional, organism-based; summary of the method: as §2
[20] = tested on: Rattus norvegicus; assay: In vivo galactitol inhibitory activity measured by its ability to inhibit galactitol accumulation in lens at 32 mg/Kg/day; type: functional; conditions: Lens of camera-type eye; summary of the method: as §1
[21] = tested on: Rattus norvegicus; assay: In vivo galactitol inhibitory activity measured by its ability to inhibit galactitol accumulation in sciatic nerve at 32 mg/Kg/day; type: functional; summary of the method: as §2
[22] = tested on: Rattus norvegicus; assay: In vivo galactitol inhibitory activity measured by its ability to inhibit galactitol accumulation in sciatic nerve at 4 mg/Kg/day; type: functional; summary of the method: as §2
[23] = tested on: Rattus norvegicus; assay: In vivo galactitol inhibitory activity measured by its ability to inhibit galactitol accumulation in diaphragm at 4 mg/Kg/day; type: functional; summary of the method: as §1
[24] = tested on: Rattus norvegicus; assay: In vivo galactitol inhibitory activity measured by its ability to inhibit galactitol accumulation in lens at 4 mg/Kg/day; type: functional; conditions: Lens of camera-type eye; summary of the method: as §1
[25] = tested on: Rattus norvegicus; assay: In vivo galactitol inhibitory activity measured by its ability to inhibit galactitol accumulation in lens at 6 mg/Kg/day; NS=Not significant (% Inhibition); type: functional, organism-based; conditions: Lens of camera-type eye; summary of the method: as §1
[26] = tested on: Rattus norvegicus; assay: In vivo galactitol inhibitory activity measured by its ability to inhibit galactitol accumulation in diaphragm at 3 mg/Kg/day; NS=Not significant (% Inhibition); type: functional, organism-based; summary of the method: as §1
[27] = tested on: Rattus norvegicus; assay: In vivo galactitol inhibitory activity measured by its ability to inhibit galactitol accumulation in lens at 9 mg/Kg/day; NS=Not significant (% Inhibition); type: functional, organism-based; conditions: Lens of camera-type eye; summary of the method: as §2
[28] = tested on: Rattus norvegicus; assay: In vivo galactitol inhibitory activity measured by its ability to inhibit galactitol accumulation in diaphragm at 9 mg/Kg/day; NS=Not significant (% Inhibition); type: functional, organism-based; summary of the method: as §1
[29] = tested on: Rattus norvegicus; assay: In vivo galactitol inhibitory activity measured by its ability to inhibit galactitol accumulation in sciatic nerve at 9 mg/Kg/day; NS=Not significant (% Inhibition); type: functional, organism-based; summary of the method: as §2
[30] = tested on: Rattus norvegicus; assay: In vivo galactitol inhibitory activity measured by its ability to inhibit galactitol accumulation in diaphragm at 6 mg/Kg/day; NS=Not significant (% Inhibition); type: functional, organism-based; summary of the method: as §1
[31] = tested on: Rattus norvegicus; assay: In vivo galactitol inhibitory activity measured by its ability to inhibit galactitol accumulation in lens at 25 mg/Kg/day; type: functional, Lens of camera-type eye; summary of the method: as §1
[32] = tested on: Rattus norvegicus; assay: In vivo galactitol inhibitory activity measured by its ability to inhibit galactitol accumulation in sciatic nerve at 79 mg/Kg/day; type: functional; summary of the method: as §2
[33] = tested on: Rattus norvegicus; assay: In vivo galactitol inhibitory activity measured by its ability to inhibit galactitol accumulation in lens at 53 mg/Kg/day; type: functional, Lens of camera-type eye; summary of the method: as §1
[34] = tested on: Rattus norvegicus; assay: In vivo galactitol inhibitory activity measured by its ability to inhibit galactitol accumulation in diaphragm at 79 mg/Kg/day; type: functional; summary of the method: as §1
[35] = tested on: Rattus norvegicus; assay: In vivo galactitol inhibitory activity measured by its ability to inhibit galactitol accumulation in lens at 79 mg/Kg/day; type: functional; conditions: Lens of camera-type eye; summary of the method: as §2

Structure (SMILES): CC(C)N1C2(CC(=O)NC2=O)c2ccccc2S1(=O)=O (stereo not drawn)
- Decrease [1]: 27%

Structure (SMILES): O=C(O)CN1C(=O)c2ccccc2C12CC(=O)NC2=O (stereo not drawn)
- inhibition in vivo at 46 mg/kg/day [2]: 17%
- inhibition [3]: inactive
- inhibition [4]: inactive

Structure (SMILES): CN1C(=O)c2ccccc2C12CC(=O)NC2=O (stereo not drawn)
- inhibition [5]: 11%
- inhibition in vivo at 66 mg/kg/day [6]: 63%
- Decrease [7]: <15%
- inhibition [8]: 45%
- inhibition in vivo at 66 mg/kg/day [9]: 32%
- inhibition in vivo at 66 mg/kg/day [10]: 58%

Structure (SMILES): Cc1ccc2c(c1)C(=O)N(C)C21CC(=O)NC1=O (stereo not drawn)
- inhibition in vivo at 6 mg/kg/day ([11]; Rattus norvegicus, Lens of camera-type eye): 13%
- inhibition in vivo at 10 mg/kg/day [12]: 47%
- inhibition [13]: inactive
- inhibition [5]: 26%
- Decrease [7]: <15%
- inhibition in vivo at 3 mg/kg/day [14]: 27%
- inhibition in vivo at 3 mg/kg/day [15]: 20%
- inhibition in vivo at 6 mg/kg/day [16]: 39%
- inhibition [8]: 61%
- inhibition [17]: inactive
- inhibition in vivo at 10 mg/kg/day [18]: 12%
- inhibition [19]: inactive

Structure (SMILES): CN1C(=O)c2cccc(Cl)c2C12CC(=O)NC2=O (stereo not drawn)
- inhibition [5]: 19%
- inhibition in vivo at 32 mg/kg/day [20]: 13%
- inhibition [8]: 57%
- inhibition in vivo at 32 mg/kg/day [21]: 32%

Structure (SMILES): O=C1NC(=O)[C@@]2(CCOc3ccc(F)cc32)N1 [SORBINIL]
- inhibition in vivo at 4 mg/kg/day [22]: 55%
- inhibition in vivo at 4 mg/kg/day [23]: 69%
- inhibition in vivo at 4 mg/kg/day [24]: 20%

Structure (SMILES): CN1C(=O)c2c(Cl)cccc2C12CC(=O)NC2=O (stereo not drawn)
- inhibition [25]: inactive
- inhibition [13]: inactive
- inhibition [5]: 29%
- inhibition [26]: inactive
- Decrease [7]: <15%
- inhibition [27]: inactive
- inhibition in vivo at 3 mg/kg/day [15]: 21%
- inhibition [28]: inactive
- inhibition [8]: 65%
- inhibition [17]: inactive
- inhibition [29]: inactive
- inhibition [30]: inactive

Structure (SMILES): CN1C(=O)c2ccc(Cl)cc2C12CC(=O)NC2=O (stereo in doubt; 32)
- Inhibition [11]: 28% and 53%
- Inhibition [31]: 51% and 84% and 81%
- inhibition in vivo at 79 mg/kg/day [32]: 80%
- Inhibition [33]: 69% and 92% and 90%
- Decrease [7]: <15%
- inhibition in vivo at 79 mg/kg/day [34]: 92%
- inhibition in vivo at 79 mg/kg/day [35]: 81%
